Laboratory results taken from ChEMBL document CHEMBL2384980, “Development of cell-active non-peptidyl inhibitors of cysteine cathepsins” (Bioorg Med Chem, 2013).
Activity calls are given as the source filed them. No cut-off for these calls is given here.

Legend:
[1] = biological target: T1, Cathepsin B (Homo sapiens, UniProt P07858); test: Time dependent inhibition of human liver cathepsin B using Z-RR-para-nitroanilide as substrate at 500 uM
In short: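 Screening: human liver cathepsin B (175 nM) activated in 100 mM sodium phosphate pH 6.0, 5 mM DTT, 1 mM EDTA, incubated with 500 µM inhibitor (5% DMSO) at 30 °C for 10 min; aliquot diluted 17.5-fold into 3 mM Z-RR-pNA, residual activity from initial rates at 405 nm.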

[2] = biological target: T1, Cathepsin B; test: Inhibition of cathepsin B in human MDA-MB-231 cells using Z-RR-AMC as substrate at 20 uM preincubated for 20 mins prior to substrate addition measured after 10 mins by confocal microscopic analysis; format: cell-based
In short: (§1)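 Live-cell confocal imaging of MDA-MB-231 cells on poly-D-lysine glass dishes in phenol-red-free medium with 15 mM HEPES plus Oxyrase/10 mM lactate. Cells treated with 0.1% DMSO or inhibitor 20 min at 37 °C, then Z-RR-AMC (25 µM final) for 10 min. […]; average whole-cell fluorescence, 8-10 cells per experiment, three independent experiments.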

[3] = biological target: T1, Cathepsin B; test: Time dependent inhibition of human liver cathepsin B using Z-RR-para-nitroanilide as substrate
In short: (§2)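 Human liver cathepsin B (175 nM final) activated 10 min in 100 mM sodium phosphate pH 6.0, 5 mM DTT, 1 mM EDTA; inhibitor added (5% DMSO, pseudo-first order) at 30 °C. Aliquots diluted 17.5-fold into assay with 3 mM Z-RR-pNA; initial rates at 405 nm give residual activity over time.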

[4] = species: Homo sapiens; test: Selectivity ratio of Kinact for human liver cathepsin B to Kinact for human cathepsin D
[5] = biological target: T1, Cathepsin B; test: Inhibition of cathepsin B in human MDA-MB-231 cells using Z-RR-AMC as substrate preincubated for 20 mins prior to substrate addition measured after 10 mins by confocal microscopic analysis; format: cell-based; in short: as §1
[6] = Half life of the compound at 2.5 mM at pH 7.4 by NMR spectrophotometric analysis; format: physicochemical
In short: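 Hydrolytic stability by NMR: stock in deuterated DMSO added to deuterated phosphate buffer, pH 7.4 (D2O), final 2.5 mM, pseudo-first order. Spectra recorded at intervals; integrations of starting and final species compared, data fitted to single exponential decay, t1/2 = 0.693/k.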

[7] = biological target: T1, Cathepsin B; test: Irreversible inhibition of human liver cathepsin B using Z-RR-para-nitroanilide as substrate measured after dilution of compound-inactivated enzyme complex
[8] = biological target: T1, Cathepsin B; test: Inhibition of cathepsin B in human MDA-MB-231 cells assessed as increase in E-cadherin levels after 20 mins by immunofluorescence assay; format: cell-based
In short: (§3)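 MDA-MB-231 cells (IMDM, 10% FBS, 37 °C, 5% CO2) on glass coverslips 24 h, treated 20 min at 37 °C with vehicle (0.1% DMSO) or inhibitor. Fixed in 3.7% PFA, permeabilized, blocked, mouse anti-E-cadherin (1:100) overnight at 4 °C, then Alexa 594 secondary, Hoechst nuclei. Mean peripheral fluorescence intensity, 28 cells per condition, three independent experiments.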

[9] = biological target: T1, Cathepsin B; test: Inhibition of human liver cathepsin B in presence of azide ion
[10] = system: MDA-MB-231; test: Inhibition of cathepsin in human MDA-MB-231 cells assessed as change in cellular morphology at 20 uM by microscopic analysis; format: cell-based
[11] = species: Homo sapiens; test: Selectivity ratio of Kinact for human liver cathepsin B to Kinact for human cathepsin S
[12] = biological target: Cathepsin D (Homo sapiens) (UniProt P07339); test: Inhibition of human cathepsin D using Mca-Gly-Lys-Pro-Ile-Leu-Phe-Phe-Arg-Leu-Lys(Dnp)-D-Arg-NH2 as substrate
Sequence of Cathepsin D (Homo sapiens) (P07339 65-162 limits assumed): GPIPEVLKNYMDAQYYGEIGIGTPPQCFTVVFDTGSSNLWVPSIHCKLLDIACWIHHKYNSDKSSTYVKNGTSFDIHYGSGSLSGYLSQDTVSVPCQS
Sequence of Cathepsin D (Homo sapiens) (P07339 169-412 limits assumed): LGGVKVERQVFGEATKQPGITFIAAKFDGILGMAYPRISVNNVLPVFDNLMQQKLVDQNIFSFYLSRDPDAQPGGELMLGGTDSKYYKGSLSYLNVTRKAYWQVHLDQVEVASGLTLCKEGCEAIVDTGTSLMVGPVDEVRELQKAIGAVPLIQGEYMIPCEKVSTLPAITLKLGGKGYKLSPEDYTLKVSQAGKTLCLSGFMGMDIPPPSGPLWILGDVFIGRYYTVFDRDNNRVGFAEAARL

[13] = species: Homo sapiens; test: Selectivity ratio of Kinact for human liver cathepsin B to Kinact for human cathepsin F
[14] = biological target: T1, Cathepsin B; test: Inhibition of human liver cathepsin B using Z-RR-para-nitroanilide as substrate assessed as reversible equilibrium binding constant by Kitz-Wilson plot analysis
In short: (§4)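 Cathepsin B (175 nM, pH 6.0 phosphate, DTT/EDTA, 30 °C, 5% DMSO) inactivated at 25, 50, 75, 100 and 150 µM inhibitor; residual activity with 3 mM Z-RR-pNA at intervals. kobs from single-exponential fit of activity vs time at each concentration; Ki and ki from Kitz–Wilson analysis.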

[15] = biological target: T2, Cathepsin F (Homo sapiens) (UniProt Q9UBX1); test: Inhibition of human cathepsin F using Z-FR-AMC as substrate
T2 sequence (whole entry): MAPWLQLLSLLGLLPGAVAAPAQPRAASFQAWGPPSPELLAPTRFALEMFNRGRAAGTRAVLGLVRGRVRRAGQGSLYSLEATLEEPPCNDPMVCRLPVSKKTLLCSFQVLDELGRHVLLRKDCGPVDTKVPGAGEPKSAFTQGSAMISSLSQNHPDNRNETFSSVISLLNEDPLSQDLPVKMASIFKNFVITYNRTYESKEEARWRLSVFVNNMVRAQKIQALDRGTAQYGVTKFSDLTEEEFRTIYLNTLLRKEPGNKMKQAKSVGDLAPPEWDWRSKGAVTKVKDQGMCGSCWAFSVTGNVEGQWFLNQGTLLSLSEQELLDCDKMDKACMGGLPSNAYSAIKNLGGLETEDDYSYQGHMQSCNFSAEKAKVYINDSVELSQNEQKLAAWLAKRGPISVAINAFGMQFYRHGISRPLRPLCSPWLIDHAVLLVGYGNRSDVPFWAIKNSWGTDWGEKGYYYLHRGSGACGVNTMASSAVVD
In short: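 Human cathepsin F (10.8 nM final) activated 10 min at 25 °C in 50 mM potassium phosphate pH 6.5, 2.5 mM DTT, 2.5 mM EDTA, 1.0 mg/ml BSA; inhibitor added, aliquots at intervals into assay with 3 µM Z-FR-AMC at 25 °C. Second-order constant = kobs divided by inhibitor concentration.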

[16] = biological target: Cathepsin S (Homo sapiens) (UniProt P25774); test: Inhibition of human cathepsin S using Z-VVR-AMC as substrate
Sequence of Cathepsin S (Homo sapiens) (P25774 115-331 limits assumed): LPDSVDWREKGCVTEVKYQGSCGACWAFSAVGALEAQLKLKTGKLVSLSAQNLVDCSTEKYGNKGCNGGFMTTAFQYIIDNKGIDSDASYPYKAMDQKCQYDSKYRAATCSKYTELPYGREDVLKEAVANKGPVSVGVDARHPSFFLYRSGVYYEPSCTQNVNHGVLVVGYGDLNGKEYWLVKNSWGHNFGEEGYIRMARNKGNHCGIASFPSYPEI
In short: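 Human cathepsin S (134.6 nM final) activated 10 min in 100 mM potassium phosphate pH 6.5, 5 mM DTT, 5 mM EDTA; inactivated with inhibitor at 75 µM. Aliquots at intervals into buffer (8% DMSO) with 250 µM Z-VVR-AMC, Ex/Em 365/440 nm. Second-order constant = kobs/[I].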

[17] = biological target: Cathepsin S (Homo sapiens) (UniProt P25774); test: Inhibition of cathepsin S in human MDA-MB-231 cells assessed as increase in E-cadherin levels after 20 mins by immunofluorescence assay; format: cell-based; in short: as §3
[18] = biological target: T1, Cathepsin B; test: Irreversible inhibition of human liver cathepsin B after 10 mins by mass spectrophotometric analysis
In short: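 Activated cathepsin B incubated with inhibitor (800 µM) or 5% DMSO control for 10 min under kinetic-study conditions; samples mixed 1:9 with saturated α-cyano-4-hydroxycinnamic acid and analysed by MALDI mass spectrometry, positive linear mode.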

[19] = biological target: T3, Tyrosine-protein phosphatase non-receptor type 1 (Homo sapiens) (UniProt P18031); test: Inhibition of human PTP1B
T3 sequence (whole entry): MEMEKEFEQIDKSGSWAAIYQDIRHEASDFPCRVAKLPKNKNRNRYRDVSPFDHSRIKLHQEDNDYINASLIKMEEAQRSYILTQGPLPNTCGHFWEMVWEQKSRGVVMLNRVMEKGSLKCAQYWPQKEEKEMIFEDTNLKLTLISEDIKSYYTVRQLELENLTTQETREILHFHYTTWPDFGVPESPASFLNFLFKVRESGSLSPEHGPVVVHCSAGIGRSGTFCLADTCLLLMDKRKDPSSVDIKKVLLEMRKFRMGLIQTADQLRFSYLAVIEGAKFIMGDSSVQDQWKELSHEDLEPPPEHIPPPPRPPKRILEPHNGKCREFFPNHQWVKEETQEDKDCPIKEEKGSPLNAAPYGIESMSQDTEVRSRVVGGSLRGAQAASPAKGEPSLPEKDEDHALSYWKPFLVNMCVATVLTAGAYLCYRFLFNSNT

[20] = biological target: Cathepsin S (Homo sapiens) (UniProt P25774); test: Inhibition of cathepsin S in human MDA-MB-231 cells assessed as increase in E-cadherin levels at 1 to 5 uM after 30 mins by Western blotting analysis; format: cell-based
[21] = biological target: T1, Cathepsin B; test: Inhibition of human liver cathepsin B using Z-RR-para-nitroanilide as substrate in presence of leupeptin
In short: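 Active-site protection: cathepsin B inactivation (175 nM, pH 6.0 phosphate buffer with DTT/EDTA, 30 °C, 5% DMSO) run in presence of leupeptin (40 nM); residual activity measured with 3 mM Z-RR-pNA at 405 nm.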

[22] = biological target: Trypsin (Homo sapiens) (UniProt P07477+P07478+P35030); test: Inhibition of trypsin (unknown origin) using N-alpha-benzoyl-DL-arginine-p-nitroanilide as substrate; format: protein assay
In short: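 Trypsin freshly prepared in 1 mM HCl, pre-activated (190–200 U/µl final), inhibitor added; aliquots at intervals into 67 mM sodium phosphate with 3 mM BAPNA, initial rate at 410 nm. Time-dependent inhibition examined up to 1 mM over 1 h.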

[23] = biological target: T4, Cathepsin G (Homo sapiens) (UniProt P08311); test: Inhibition of human cathepsin G using Suc-AAPF-pNA as substrate
T4 sequence (whole entry): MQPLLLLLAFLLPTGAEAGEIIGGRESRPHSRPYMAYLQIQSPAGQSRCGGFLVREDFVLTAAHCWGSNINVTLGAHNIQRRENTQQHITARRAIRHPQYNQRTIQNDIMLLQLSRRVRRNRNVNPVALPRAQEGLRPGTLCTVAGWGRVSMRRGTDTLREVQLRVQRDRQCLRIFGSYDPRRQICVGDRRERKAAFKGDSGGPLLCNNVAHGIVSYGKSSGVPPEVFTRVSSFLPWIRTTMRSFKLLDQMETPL
In short: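 Human cathepsin G (7.66 nM final) activated 15 min in 20 mM Tris-HCl pH 7.4, 500 mM NaCl; inhibitor added, aliquots at intervals into buffer with 3.4 mM Suc-AAPF-pNA. Time-dependent inhibition examined up to 1 mM over 1 h.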

[24] = biological target: T1, Cathepsin B; test: Inhibition of cathepsin B in human MDA-MB-231 cells assessed as increase in E-cadherin levels at 1 to 5 uM after 30 mins by Western blotting analysis; format: cell-based
[25] = system: MDA-MB-231; test: Inhibition of cathepsin in human MDA-MB-231 cells assessed as decrease in cell migratory behavior after 6 hrs by microscopic analysis; format: cell-based
In short: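 MDA-MB-231 cells plated as concentric circles through a sedimentation manifold on BSA-coated glass slide; after manifold removal, treated with 0.05% DMSO or inhibitor (10 and 20 µM) for 6 h at 37 °C. Images at t0 and t6; motility taken as change in total area (µm2), mean ± S.D. of triplicates.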

[26] = biological target: T1, Cathepsin B; test: Inhibition of human liver cathepsin B using Z-RR-para-nitroanilide as substrate; in short: as §2
[27] = biological target: T1, Cathepsin B; test: Inhibition of human liver cathepsin B using Z-RR-para-nitroanilide as substrate assessed as first-order inactivation rate constant by Kitz-Wilson plot analysis; in short: as §4
[28] = biological target: T1, Cathepsin B; test: Inhibition of human liver cathepsin B
In short: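 Human liver cathepsin B (175 nM final) activated 10 min in 100 mM sodium phosphate pH 6.0 with 5 mM DTT, 1 mM Na2EDTA, then incubated with inhibitor (5% DMSO) at 30 °C under pseudo-first-order conditions. Aliquots diluted 17.5-fold into 3 mM Z-RR-pNA; initial rates read at 405 nm. Screening used 500 µM inhibitor with residual activity after 10 min.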

In the case of O=S(=O)(c1ccc(OC(F)(F)F)cc1)C1CO1 (stereo not given), the inhibition [1] is reported as 30%.

COc1ccc(OC)c(S(=O)(=O)C2CO2)c1 (stereo not given) showed an inhibition [1] of 25%.

With CCc1ccccc1S(=O)(=O)C1CO1 (stereo not given) the inhibition [2] was “Active”, the inhibition [3] was “Active” and the Selectivity ratio [4] was 38. For the same compound, the inhibition [5] was “Dose-dependent effect”, the half-life at 2500 µM [6] was 3.6 h and the inhibition [7] was “Active”. For the same compound, the inhibition [1] was greater than 98%, the inhibition [8] was “Dose-dependent effect” and the inhibition [9] was “Active”. For the same compound, the inhibition [10] was “Active”, the Selectivity ratio [11] was 1.9 and the Kinact [12] was 1.08 M⁻¹ s⁻¹. The Selectivity ratio [13] was 1.9, the Ki [14] was 86 µM and the Kinact [15] was 21.7 M⁻¹ s⁻¹. The Kinact [16] was 19.9 M⁻¹ s⁻¹, the inhibition [17] was “Dose-dependent effect” and the inhibition [18] was “Active”. The inhibition [19] was “inactive”, the inhibition [20] was “Active” and the inhibition [21] was “inactive”. The inhibition [22] was “inactive”, the inhibition [23] was “inactive” and the inhibition [24] was “Active”. The inhibition [25] was “Dose-dependent effect”, the Kinact [26] was 40.7 M⁻¹ s⁻¹ and the Kinact [27] was 0.21 min⁻¹.

Work on O=S(=O)(c1cc(Cl)cc(Cl)c1)C1CO1 (stereo not given) yielded an inhibition [1] of 50%.

COc1cccc(S(=O)(=O)C2CO2)c1 (stereo not given) gave an inhibition [1] of 35%.

Work on Cc1ccc(C)c(S(=O)(=O)C2CO2)c1 (stereo not given) yielded an inhibition [1] of 42%.

With O=S(=O)(CC1CS1)c1ccccc1 (stereo not given) the inhibition [1] was “inactive”.

For O=S(=O)(CC1CO1)c1ccccc1 (stereo not given), the inhibition [1] was “inactive”.

With O=S(=O)(c1ccccc1)C1OC1c1ccc(F)cc1 (stereo not given) the inhibition [1] was “inactive”.

Work on CC(=O)N[C@@H](CC(C)C)C(=O)N[C@@H](CC(C)C)C(=O)N[C@H](C=O)CCCNC(=N)N [LEUPEPTIN] yielded a Ki [28] of 0.005 µM.

O=S(=O)(c1ccc(Cl)cc1)C1CO1 (stereo not given) showed an inhibition [1] of 44%.

Compound O=S(=O)(c1ccc2ccccc2c1)C1CO1 (stereo not given) has an inhibition [1] of 18%.

With Cc1cccc(S(=O)(=O)C2CO2)c1 (stereo not given) the inhibition [1] was 40%.

In the case of CCCC1OC1S(=O)(=O)c1ccccc1 (stereo not given), the inhibition [1] is reported as “inactive”.
